Legend:
HEK293 = assay: Cytotoxicity against human HEK293 cells after 2 days by cell counting kit-8 analysis; format: cell-based; conditions: HEK293, 48 h
Method in brief: (§1)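 Cells grown per supplier's instructions, seeded at 2-4 × 10⁴ cells/well and incubated overnight in medium with 10% FBS at 37 °C, 5% CO₂. On day 2, after 4 h FBS starvation, medium was replaced with medium containing graded compound concentrations. Absorbance read at 450 nm. IC50 from a four-parameter logistic fit. Three independent experiments in triplicate, mean ± S.D.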

DU-145 = assay: Cytotoxicity against human DU145 cells after 2 days by cell counting kit-8 analysis; format: functional, cell-based; conditions: DU-145, 48 h; method in brief: as §1
HCT-15 = assay: Cytotoxicity against human HCT15 cells after 2 days by cell counting kit-8 analysis; format: functional, cell-based; conditions: HCT-15, 48 h; method in brief: as §1
T47D = assay: Cytotoxicity against human T47D cells after 2 days by cell counting kit-8 analysis; format: functional, cell-based; conditions: 48 h; method in brief: as §1
[1] = biological target: T1, DNA topoisomerase 1 (Homo sapiens) (UniProt P11387); assay: Inhibition of recombinant human DNA topoisomerase-1-mediated relaxation of supercoiled pBR322 at 100 uM after 30 mins using ethidium bromide staining by agarose gel electrophoresis
T1 sequence (whole entry): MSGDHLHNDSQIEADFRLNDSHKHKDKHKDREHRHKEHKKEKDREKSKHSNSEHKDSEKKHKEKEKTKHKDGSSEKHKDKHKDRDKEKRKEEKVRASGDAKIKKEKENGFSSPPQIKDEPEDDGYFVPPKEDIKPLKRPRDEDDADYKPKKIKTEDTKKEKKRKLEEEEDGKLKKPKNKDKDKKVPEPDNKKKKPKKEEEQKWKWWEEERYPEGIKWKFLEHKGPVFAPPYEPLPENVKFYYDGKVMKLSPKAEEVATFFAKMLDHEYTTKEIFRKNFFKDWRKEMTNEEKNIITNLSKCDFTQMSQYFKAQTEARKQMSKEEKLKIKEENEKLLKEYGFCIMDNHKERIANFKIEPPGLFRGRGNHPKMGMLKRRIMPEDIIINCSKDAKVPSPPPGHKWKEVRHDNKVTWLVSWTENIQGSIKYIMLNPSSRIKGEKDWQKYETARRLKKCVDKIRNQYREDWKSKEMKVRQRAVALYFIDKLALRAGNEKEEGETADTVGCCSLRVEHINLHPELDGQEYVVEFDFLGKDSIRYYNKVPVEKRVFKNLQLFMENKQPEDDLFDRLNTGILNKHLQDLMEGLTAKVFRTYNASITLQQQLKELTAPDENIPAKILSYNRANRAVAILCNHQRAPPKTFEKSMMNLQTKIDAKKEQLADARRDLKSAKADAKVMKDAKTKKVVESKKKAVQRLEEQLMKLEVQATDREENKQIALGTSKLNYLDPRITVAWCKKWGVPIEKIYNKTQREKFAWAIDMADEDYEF
Method in brief: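 Compounds from 20 mM DMSO stocks. 100 ng pBR322 plasmid DNA with 1 unit recombinant human topo I, with or without compound, 37 °C for 30 min. Relaxation buffer was 10 mM Tris-HCl pH 7.9, 150 mM NaCl, 0.1% BSA, 1 mM spermidine. Relaxation of supercoiled DNA assessed by gel imaging.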

[2] = biological target: DNA topoisomerase 2-alpha (Homo sapiens) (UniProt P11388); assay: Inhibition of human DNA topoisomerase-2alpha-mediated relaxation of supercoiled pBR322 at 100 uM after 30 mins using ethidium bromide staining by agarose gel electrophoresis
Method in brief: (§2)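 200 ng supercoiled pBR322 with 1 unit human topo IIα, with or without compound. Buffer was 10 mM Tris-HCl pH 7.9, 50 mM NaCl, 5 mM MgCl₂, 1 mM EDTA, 1 mM ATP and bovine serum albumin. Incubated 30 min at 30 °C, stopped with EDTA. Products run on 1% agarose gel, 25 V, 4 h, TAE buffer. Compound stocks 20 mM in DMSO.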

[3] = biological target: DNA topoisomerase 2-alpha (Homo sapiens) (UniProt P11388); assay: Inhibition of human DNA topoisomerase-2alpha-mediated relaxation of supercoiled pBR322 at 20 uM after 30 mins using ethidium bromide staining by agarose gel electrophoresis; method in brief: as §2

Sequence of DNA topoisomerase 2-alpha (Homo sapiens) (P11388 whole entry): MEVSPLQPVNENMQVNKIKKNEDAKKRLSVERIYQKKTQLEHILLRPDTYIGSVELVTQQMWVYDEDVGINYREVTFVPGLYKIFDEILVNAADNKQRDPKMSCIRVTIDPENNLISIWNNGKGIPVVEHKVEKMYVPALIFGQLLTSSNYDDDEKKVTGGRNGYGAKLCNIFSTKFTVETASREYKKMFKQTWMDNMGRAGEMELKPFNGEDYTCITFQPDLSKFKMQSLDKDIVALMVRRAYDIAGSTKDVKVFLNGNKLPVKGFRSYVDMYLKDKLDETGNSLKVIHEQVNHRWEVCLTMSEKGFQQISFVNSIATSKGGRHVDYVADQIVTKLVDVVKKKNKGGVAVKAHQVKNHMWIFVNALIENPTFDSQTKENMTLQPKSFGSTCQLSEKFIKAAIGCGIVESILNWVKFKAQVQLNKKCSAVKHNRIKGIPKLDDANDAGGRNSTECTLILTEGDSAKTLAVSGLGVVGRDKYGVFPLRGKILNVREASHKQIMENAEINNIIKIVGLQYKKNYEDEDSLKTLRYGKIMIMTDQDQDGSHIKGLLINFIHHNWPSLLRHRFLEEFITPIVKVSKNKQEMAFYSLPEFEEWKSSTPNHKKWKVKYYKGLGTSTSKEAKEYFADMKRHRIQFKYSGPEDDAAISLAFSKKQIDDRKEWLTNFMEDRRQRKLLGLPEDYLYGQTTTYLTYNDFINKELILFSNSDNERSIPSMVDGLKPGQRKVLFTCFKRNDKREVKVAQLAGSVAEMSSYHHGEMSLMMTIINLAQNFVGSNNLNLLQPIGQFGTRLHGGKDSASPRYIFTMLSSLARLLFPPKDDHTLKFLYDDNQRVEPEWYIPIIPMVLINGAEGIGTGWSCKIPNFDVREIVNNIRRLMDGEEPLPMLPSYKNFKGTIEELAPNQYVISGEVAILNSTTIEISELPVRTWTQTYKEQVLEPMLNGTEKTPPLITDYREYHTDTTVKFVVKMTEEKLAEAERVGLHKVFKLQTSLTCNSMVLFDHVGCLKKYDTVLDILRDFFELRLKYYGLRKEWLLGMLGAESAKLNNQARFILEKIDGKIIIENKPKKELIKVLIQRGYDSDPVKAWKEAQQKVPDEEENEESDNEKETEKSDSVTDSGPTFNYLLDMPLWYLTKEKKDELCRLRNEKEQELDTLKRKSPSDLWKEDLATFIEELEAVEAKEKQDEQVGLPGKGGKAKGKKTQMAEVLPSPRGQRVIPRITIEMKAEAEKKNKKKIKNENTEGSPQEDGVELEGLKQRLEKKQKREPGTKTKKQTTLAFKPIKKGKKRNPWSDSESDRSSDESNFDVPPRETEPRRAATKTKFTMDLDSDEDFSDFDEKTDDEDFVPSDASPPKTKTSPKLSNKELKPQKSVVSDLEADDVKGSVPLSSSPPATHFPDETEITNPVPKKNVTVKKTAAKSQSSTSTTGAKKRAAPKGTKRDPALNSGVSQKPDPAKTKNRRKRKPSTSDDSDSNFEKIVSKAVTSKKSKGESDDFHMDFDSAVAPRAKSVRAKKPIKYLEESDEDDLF

Compound	inhibition [1]	inhibition [2]	inhibition [3]	IC50 (HEK293)	IC50 (DU-145)	IC50 (HCT-15)	IC50 (T47D)
COc1cccc2c1C(=O)c1c(O)c3c(c(O)c1C2=O)C[C@@](O)(C(=O)CO)C[C@@H]3O[C@H]1C[C@H](N)[C@H](O)[C@H](C)O1 [DOXORUBICIN]				1.34 µM	1.1 µM	1.03 µM	1.05 µM
Oc1cccc(-c2cc(-c3ccco3)nc(-c3ccccc3Cl)c2)c1	0%	77.9%	8.6%	1.86 µM	1.63 µM	2.23 µM	2.01 µM
Oc1cccc(-c2cc(-c3ccccc3)nc(-c3ccc(Cl)cc3)c2)c1	7.1%	76.3%	53%	11.6 µM	11.2 µM	8.11 µM	11.3 µM
Oc1ccc(-c2cc(-c3ccc(Cl)cc3)nc(-c3ccco3)c2)cc1	15.8%	84.1%	36.2%	5.72 µM	7.28 µM	7.02 µM	6.26 µM
Oc1ccc(-c2cc(-c3ccsc3)nc(-c3cccc(Cl)c3)c2)cc1	26%	83.7%	0%	2.67 µM	6.22 µM	5.76 µM	7.39 µM
Oc1cccc(-c2cc(-c3cccnc3)nc(-c3ccccc3Cl)c2)c1	0%	0%					
CC[C@@]1(O)C(=O)OCc2c1cc1n(c2=O)Cc2cc3ccccc3nc2-1 [CAMPTOTHECIN]				1.01 µM	1.06 µM	1.38 µM	1.53 µM
Oc1ccc(-c2cc(-c3ccncc3)nc(-c3cccc(Cl)c3)c2)cc1	29.2%	0%					
Oc1ccc(-c2cc(-c3ccncc3)nc(-c3ccc(Cl)cc3)c2)cc1	5.9%	2.4%					
Oc1cccc(-c2cc(-c3cccc(Cl)c3)nc(-c3cccs3)c2)c1	7.6%	80.4%	39%	3.15 µM	2.65 µM	2.61 µM	3.41 µM
Oc1cccc(-c2cc(-c3cccs3)nc(-c3ccccc3Cl)c2)c1	2.7%	78.9%	10.7%	2.6 µM	1.7 µM	2.79 µM	3.99 µM
Oc1cccc(-c2cc(-c3ccccc3)nc(-c3cccc(Cl)c3)c2)c1	11.5%	81.1%	49.1%	3.12 µM	2.75 µM	2.55 µM	3.7 µM
Oc1cccc(-c2cc(-c3ccccn3)nc(-c3ccccc3Cl)c2)c1	0%	19.1%					
Oc1ccc(-c2cc(-c3ccsc3)nc(-c3ccccc3Cl)c2)cc1	4.1%	80.5%	29.2%	5.93 µM	3.89 µM	5.83 µM	6.11 µM
Oc1cccc(-c2cc(-c3ccc(Cl)cc3)nc(-c3cccnc3)c2)c1	2.8%	40.4%	10.6%	39.5 µM	26.8 µM	16.8 µM	18.1 µM
Oc1ccc(-c2cc(-c3cccc(Cl)c3)nc(-c3ccco3)c2)cc1	25.5%	71.3%	0%	2.88 µM	5.75 µM	8.02 µM	5.22 µM
Oc1ccc(-c2cc(-c3ccc(Cl)cc3)nc(-c3cccnc3)c2)cc1	18.8%	59.1%	11.9%	27.4 µM	22.8 µM	20.7 µM	29.3 µM
Oc1cccc(-c2cc(-c3cccc(Cl)c3)nc(-c3ccccn3)c2)c1	0.4%	2.4%					
Oc1ccc(-c2cc(-c3ccco3)nc(-c3ccccc3Cl)c2)cc1	3.9%	77.8%	7.7%	4.31 µM	5.3 µM	5.46 µM	5.48 µM
Oc1ccc(-c2cc(-c3cccs3)nc(-c3ccccc3Cl)c2)cc1	2.2%	78.3%	8.2%	5.22 µM	4.19 µM	5.43 µM	5.87 µM
Oc1ccc(-c2cc(-c3ccccn3)nc(-c3ccccc3Cl)c2)cc1	5.2%	21.1%					

More lines, main results first:

inhibition [1]	inhibition [2]	inhibition [3]	Compound	IC50 (HEK293)	IC50 (DU-145)	IC50 (HCT-15)	IC50 (T47D)
0%	13.9%		Oc1cccc(-c2cc(-c3ccncc3)nc(-c3cccc(Cl)c3)c2)c1				
9.9%	0%		Oc1ccc(-c2cc(-c3ccncc3)nc(-c3ccccc3Cl)c2)cc1				
15.1%	75.5%	54.2%	Oc1cccc(-c2cc(-c3ccc(Cl)cc3)nc(-c3cccs3)c2)c1	11.8 µM	11.6 µM	9.28 µM	10.5 µM
26.2%	80.1%	15.4%	Oc1cccc(-c2cc(-c3ccsc3)nc(-c3cccc(Cl)c3)c2)c1	3.18 µM	3.33 µM	2.51 µM	3.54 µM
27.1%	63.8%	16.7%	Oc1cccc(-c2cc(-c3ccc(Cl)cc3)nc(-c3ccco3)c2)c1	8.19 µM	11.4 µM	10.2 µM	10.5 µM
		20%	COc1cc([C@@H]2c3cc4c(cc3[C@@H](O[C@@H]3O[C@@H]5CO[C@@H](C)O[C@H]5[C@H](O)[C@H]3O)[C@H]3COC(=O)[C@H]23)OCO4)cc(OC)c1O [ETOPOSIDE]	1.21 µM	1.21 µM	1.17 µM	2.39 µM
0%	76.8%	0.5%	Oc1ccc(-c2cc(-c3ccccc3)nc(-c3cccc(Cl)c3)c2)cc1	2.82 µM	5.36 µM	6.1 µM	4.79 µM
8%	51.7%	12.9%	Oc1cccc(-c2cc(-c3ccncc3)nc(-c3ccc(Cl)cc3)c2)c1	2.89 µM	2.51 µM	2.63 µM	3.33 µM
11.7%	71.6%	38.3%	Oc1cccc(-c2cc(-c3ccc(Cl)cc3)nc(-c3ccsc3)c2)c1	11.2 µM	11.6 µM	8.85 µM	11.5 µM
5.5%	70.1%	4.8%	Oc1cccc(-c2cc(-c3cccc(Cl)c3)nc(-c3ccco3)c2)c1	2.53 µM	2.02 µM	2.46 µM	3.57 µM
13.6%	77.5%	5.5%	Oc1ccc(-c2cc(-c3ccccc3)nc(-c3ccccc3Cl)c2)cc1	3.93 µM	2.8 µM	4.99 µM	5.46 µM
27.6%	0%		Oc1cccc(-c2cc(-c3cccnc3)nc(-c3cccc(Cl)c3)c2)c1				
0%	0.7%		Oc1cccc(-c2cc(-c3ccncc3)nc(-c3ccccc3Cl)c2)c1				
0%	77.1%	15.7%	Oc1cccc(-c2cc(-c3ccsc3)nc(-c3ccccc3Cl)c2)c1	2.72 µM	1.97 µM	2.5 µM	2.44 µM
0.9%	0%		Oc1ccc(-c2cc(-c3cccnc3)nc(-c3ccccc3Cl)c2)cc1				

— ChEMBL document CHEMBL2169746, “Design, synthesis, and antitumor evaluation of 2,4,6-triaryl pyridines containing chlorophenyl and phenolic moiety” (Eur J Med Chem, 2012)
